Source: PubChem
ABCB1 block: inhibitors of human ABCB1 transporter, ABCG2 counter-screen | P08183 | CCRF-Adr cells, JC-1 efflux, flow cytometry | inhibition, % at 6.6 µM | actives 0.067% (n = 190,000); in the data active = inhibition above about 40%;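 note: 0% = vehicle and 100% = reference inhibitor; higher value means more JC-1 retained so stronger ABCB1 efflux block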
ABCG2 inh: human ABCG2 inhibition, ABCB1 as counter-screen; Q9UNQ0; IgMXP3 cells, JC-1 efflux, flow cytometry; inhibition, % at 6.6 µM; actives 0.1% (n = 190,000); AID 1325;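 active = inhibition above 80%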;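 note: 0% = DMSO and 100% = nicardipine control wells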
Target sequence (Q9UNQ0 whole entry, looked up): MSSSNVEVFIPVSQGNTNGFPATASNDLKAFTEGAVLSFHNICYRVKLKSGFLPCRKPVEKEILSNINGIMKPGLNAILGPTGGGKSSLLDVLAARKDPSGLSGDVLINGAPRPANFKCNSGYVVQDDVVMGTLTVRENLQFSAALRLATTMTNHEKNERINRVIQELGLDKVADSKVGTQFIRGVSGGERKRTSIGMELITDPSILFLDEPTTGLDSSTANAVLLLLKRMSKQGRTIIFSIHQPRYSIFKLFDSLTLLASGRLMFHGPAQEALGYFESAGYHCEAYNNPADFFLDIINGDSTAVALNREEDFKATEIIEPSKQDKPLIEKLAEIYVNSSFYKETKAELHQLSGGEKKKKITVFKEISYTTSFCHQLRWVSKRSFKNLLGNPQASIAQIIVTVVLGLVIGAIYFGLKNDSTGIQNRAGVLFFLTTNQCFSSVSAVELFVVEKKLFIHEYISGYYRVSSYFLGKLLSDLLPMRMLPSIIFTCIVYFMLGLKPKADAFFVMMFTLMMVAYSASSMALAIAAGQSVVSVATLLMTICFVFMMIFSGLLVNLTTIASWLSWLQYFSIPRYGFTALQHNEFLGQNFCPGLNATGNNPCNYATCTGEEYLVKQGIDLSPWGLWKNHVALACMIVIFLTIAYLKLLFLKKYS
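Test system: ABCG2 IgMXP3 and barcoded ABCB1 CCRF-Adr cell mix; Schedule: cells with compound and JC-1, 10 min at 25 °C, rotating, no wash; Technique: flow cytometry of retained JC-1 fluorescence; Measure: % inhibition of efflux relative to nicardipine and DMSO; Controls: nicardipine high and DMSO low controls.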
RAM network inh: inhibitors of the yeast RAM network | S. cerevisiae dse1pr::URA3 reporter, 5-FOA growth OD615, 2 d; analog-sensitive cbk1-as2 kinase mutant strain | inhibition, % at 50 µM | actives 1.8% (n = 190,000) | AID 868;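 active = inhibition above a set limit, 3 SD over mean compound inhibition, cut at about 8.4% in these data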;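 note: 0% = DMSO-only wells with no growth and 100% = 10 µM 1-NA-PP1 full growth; inhibition rescues growth on 5-FOA so higher OD means more RAM inhibition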
WT yeast gro inh: growth inhibition of WT yeast, mitochondrial fusion screen | mitochondrial fusion phenotypic screen, WT strain | inhibition, % at 10 µM | actives 2.1% (n = 190,000) | AID 1362; in the data active = inhibition above about 58%; tested in S. cerevisiae
Lmaj promast: inhibitors of Leishmania major promastigote growth; Leishmania major promastigotes, resazurin fluorescence viability; inhibition, % at 10 µM; actives 9% (n = 200,000); in the data active = inhibition above about 50%;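 note: promastigotes grown with compound for 44 hours at 28 °C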
Active calls of the source: *; . = no result shown. Hits are enriched below; roughly 12% of the tested compounds scored in any of these assays.

SMILES | ABCB1 block | ABCG2 inh | RAM network inh | WT yeast gro inh | Lmaj promast
CC1(C)CC(=O)C(C(=O)C2CCN(S(=O)(=O)c3ccccc3)CC2)C(=O)C1 | 1 | 6 | 0 | -8 | -5
COc1ccc(C2NC(c3ccc(OC)cc3)C([N+](=O)[O-])C(C)(C)C2[N+](=O)[O-])cc1 (configuration not stated) | 1 | 2 | 3 | 17 | -1
CC(C)N(C(=S)NC1CCCCC1)c1ccccc1 | 1 | 5 | 1 | 59* | 11
O=C(CN1C2=NCCCN2c2ccccc21)c1ccc(Cl)cc1Cl | 0 | 0 | 3 | 11 | 100*
COCCNCCCCOc1ccc(Br)cc1C | 0 | 0 | 1 | 15 | 100*
CC1(CC(=O)N/N=C/c2cc(Br)c(O)cc2O)OCCO1 | 1 | 2 | 0 | 16 | 91*
CCN(CC(=O)Nc1cc(Cl)ccc1C)c1ncnc2sc(C)c(C)c12 | 0 | 5 | -1 | 3 | 11
CCOc1cc(NC(=S)Nc2cccc(OC)c2)c(OCC)cc1NC(=O)c1ccc(C)cc1 | 1 | 2 | 2 | 12 | -3
Cn1cc(/C=N/n2cnc3sc4c(c3c2=O)CCCC4)c2ccccc21 | 1 | 4 | 3 | 18 | 12
COc1ccc(CC2(CO)CCN(Cc3cccnc3)CC2)cc1 | 1 | 31 | 1 | 7 | 89*
Cc1nc2nc(-c3cccnc3)[nH]n2c(=O)c1Cc1ccccc1 | 0 | 1 | 0 | -8 | 5
Cc1c(Cl)cccc1NC(=O)CNc1cccc(S(=O)(=O)N(C)C)c1 | 0 | -3 | 0 | -19 | 72*
CC(C)N1CCN(Cc2cccc(-n3cccn3)c2)CC1CCO (configuration not stated) | 0 | 8 | 3 | 5 | -3
CC(C)NCCCCOc1cccc(Br)c1 | 0 | 0 | 1 | -2 | 99*
Cc1ccc(/C=N/NC(=O)CNC(=O)c2ccc(S(=O)(=O)N(C)C)cc2)cc1 | 0 | -1 | 3 | -9 | 48
Cc1ccc(/C=N/N=C2/NC(=O)C(CC(=O)N3CCOCC3)S2)cc1 (configuration not stated) | 0 | 1 | 4 | 0 | -12
CCn1cc(CNC(=O)c2cc(-c3ccccc3OC)nc3ccccc23)c(C)n1 | 3 | 49 | 0 | -8 | -3
OCC(CO)(CO)N=Cc1c(O)ccc2ccccc12 | -3 | -2 | -1 | 16 | 97*
Cc1ccc(C(=O)N(Cc2ccc3c(c2)OCO3)Cc2nc3ccccc3c(=O)[nH]2)cc1 | 2 | 3 | 1 | 16 | 96*
CCN(CC)S(=O)(=O)c1ccc(C)c(N=C=S)c1 | -2 | -7 | 4 | 27 | -1
NC(=S)n1[nH]c(-c2ccc([N+](=O)[O-])cc2)c(N=Nc2ccccc2[N+](=O)[O-])c1=O | -1 | -3 | 5 | 9 | 20
COc1ccc(C2C=C(c3ccc(C)c(C)c3)Nc3ncnn32)c(OC)c1OC (configuration not stated) | 1 | 5 | 1 | 15 | 80*
Cc1ccccc1C(OCCN(C)C)c1ccccc1 (configuration not stated) | 1 | 3 | -1 | 9 | 3
CC(=O)Nc1ccc(SCC(=O)c2cc(C)n(-c3ccccc3F)c2C)cc1 | 1 | 12 | 4 | -28 | 81*
CCOC(=O)c1sc2nc(NC(=O)C(C)(C)C)sc2c1C | 0 | 3 | 7 | 10 | 65*
SMILES | ABCB1 block | ABCG2 inh | RAM network inh | WT yeast gro inh | Lmaj promast
OC(COC(c1ccc(Cl)cc1)c1ccc(Cl)cc1)CN1CCCC1 (configuration not stated) | 0 | 0 | -2 | 9 | 100*
CCC(=O)N/C(N)=N/c1nc(C)c2cc(OC)ccc2n1 | 1 | 8 | 1 | -3 | 28
CC[n+]1c(/C=C2\C=C(C)CC(C)C2)sc2ccccc21 (configuration not stated) | -2 | -2 | 1 | 19 | 100*
Cc1cc(Nc2ccc(Cl)cc2)nc(NCc2ccccc2)n1 | 0 | 8 | 8.4* | 97 | 100*
Cc1cccc(NC(=O)CSc2nsc(SCC(=O)Nc3cccc(C)c3)c2C#N)c1 | -1 | -4 | 1 | 12 | 69*
C=C(C)c1cccc(C(C)(C)NC(=O)NCc2ccc(OC)c(OC)c2)c1 | 2 | 12 | -1 | 13 | -3
CCCCCNC(=O)C(C#N)c1nc2ccccc2nc1N1CC(C)OC(C)C1 (configuration not stated) | . | . | . | . | -6
CC(=O)Nc1ccc(NC(=O)c2ccccc2F)cc1 | 0 | 1 | 0 | -6 | 4
COc1ccccc1N1CCN(c2ncnc3c2oc2ccccc23)CC1 | 2 | 7 | 1 | 61* | 14
O=C(COc1ccc(Cl)cc1Br)NNC(=O)C(=O)N1CCCCC1 | 0 | 3 | 2 | -3 | -11
CCCCN1C(=O)NC(NC(=O)c2ccco2)(C(F)(F)F)C1=O (configuration not stated) | 0 | 1 | 0 | 4 | -2
O=C(Cc1ccc(S(=O)(=O)N2CCOCC2)s1)Nc1ccc2c(c1)CCC2 | 1 | 6 | 9.4* | 9 | 2
C=CCNC(=O)c1cc(Cl)ccc1[N+](=O)[O-] | 0 | 1 | 0 | -12 | -4
COC(=O)c1cc(NC(=O)C2CC(=O)NC(=NCc3ccc(OC)cc3)S2)cc(C(=O)OC)c1 (configuration not stated) | 0 | 0 | 1 | -4 | -6
COc1ccccc1NC(=S)N(CCN1CCOCC1)Cc1ccccc1F | 2 | 7 | 0 | 15 | 6
CCCCCCCn1c2c(c(=N)c3c1CCC3)CCCC2 | 0 | 0 | 2 | 79 | 100*
COc1ccccc1NC(=O)Nc1nc(C(C)(C)C)cs1 | 1 | 6 | 3 | -7 | 18
CN1CCN(c2ccc(-c3ccnn3C(=O)Nc3cccc(C(F)(F)F)c3)cc2)CC1 | 1 | 2 | 0 | 68* | 3
Cc1cccc(N(CC(=O)N/N=C/c2cc([N+](=O)[O-])ccc2Cl)S(C)(=O)=O)c1C | 2 | 4 | 1 | -22 | 86*
O=C(C1CC(=O)N(C2CCCCC2)C1)N1CCc2ccccc21 (configuration not stated) | 1 | 3 | 0 | -9 | 1
COc1ccc(S(=O)(=O)/N=C2/C=CC(=O)C(C)=C2C)cc1 | 1 | 1 | 1 | 7 | 24
S=c1sc(SCCOc2ccccc2)nn1-c1ccccc1 | 0 | 12 | 4 | 8 | -4
COc1ccc(NC(C)C(=O)Nc2ccc(C(C)(C)C)cc2)cc1Cl (configuration not stated) | 0 | 3 | 2 | 57 | 50*
Cc1cc(C)c[n+](C(C)C(=O)c2ccc(-c3ccccc3)cc2)c1 (configuration not stated) | 0 | 1 | 0 | 0 | 67*
COc1ccc(F)cc1S(=O)(=O)NC1CCCC1 | 1 | 4 | 1 | -4 | -3
Cc1cccc(/C=C/C(=O)c2ccc(NC3=NCCCS3)cc2)c1 | 2 | 64 | 0 | 58 | 77*
